hIAP act = increases human intestinal alkaline phosphatase activity; P09923; purified human IAP, CDP-Star luminescence, 30 min; hits give high values; 1 = vehicle-only enzyme, 0 = enzyme-free background; activation factor at 10 µM; 0.16% of 330,000 active;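 active = activation factor of the enzyme at least 2-fold when tested at 20 µM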
Target sequence (P09923 whole entry, looked up): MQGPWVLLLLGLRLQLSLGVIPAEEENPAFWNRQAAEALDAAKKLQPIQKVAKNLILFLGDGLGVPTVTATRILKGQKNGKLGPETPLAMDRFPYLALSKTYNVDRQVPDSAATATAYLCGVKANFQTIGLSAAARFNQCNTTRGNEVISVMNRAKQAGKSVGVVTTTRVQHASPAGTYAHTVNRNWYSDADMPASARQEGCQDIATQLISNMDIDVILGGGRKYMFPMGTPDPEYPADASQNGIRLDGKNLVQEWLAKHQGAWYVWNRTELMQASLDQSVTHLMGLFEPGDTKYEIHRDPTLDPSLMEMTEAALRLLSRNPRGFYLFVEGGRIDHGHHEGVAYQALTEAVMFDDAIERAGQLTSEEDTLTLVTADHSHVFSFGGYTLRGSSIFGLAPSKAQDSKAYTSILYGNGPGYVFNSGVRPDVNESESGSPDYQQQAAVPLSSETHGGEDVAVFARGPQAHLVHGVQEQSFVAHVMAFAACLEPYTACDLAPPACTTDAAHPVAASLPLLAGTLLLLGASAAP
bIAP inh = intestinal alkaline phosphatase (bovine) inhibition; purified bovine IAP, CDP-star luminescence, 30 min; inhibition, % at 20 µM; 190,000 tested, under 10 active;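 active = over 50% inhibition of intestinal alkaline phosphatase at 20 µM in the single-dose screen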
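Assay system: bovine IAP enzyme; medium: DEA buffer 100 mM, pH 9.8, with MgCl2 1.0 mM, ZnCl2 0.02 mM; doses: 20 µM single dose; incubation: enzyme reaction for 30 min at room temperature; detection: CDP-star luminescence signal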
mIAP activ = mouse IAP activation. muIAP, CDP-Star luminescence, 30 min; hits give high values; 1 = vehicle-only enzyme signal, 0 = enzyme-free wells. AID 2805. activation factor at 10 µM. 0.24% of 330,000 active;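 active = activation factor of at least 2 at 20 µM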
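Assay system: mouse IAP enzyme; Reagent: CDP-Star chemiluminescent phosphatase substrate; Compound: DMSO-dissolved test compounds; Incubation: 30 min, room temperature; Technique: luminescence from enzymatic CDP-Star hydrolysis; Controls: DMSO-only wells and no-enzyme negative control.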
hIAP inh = blocks human intestinal alkaline phosphatase | P09923 | purified IAP, CDP-Star luminescence, 30 min | inhibition, % at 10 µM | 0.12% of 330,000 active | AID 2544;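 active = inhibition reaching a set limit with compound at 10 µM in the primary screen, cut at about 35% in these data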;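 note: plate controls were DMSO wells with enzyme for no effect and no-enzyme buffer wells for full effect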
bIAP act = intestinal alkaline phosphatase (bovine) activation | purified bovine IAP, CDP-star luminescence, 30 min; hits give high values; fold of DMSO-control signal, blank-subtracted | activation factor at 20 µM | 0.17% of 200,000 active;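 active = activation factor of 2 or more at 20 µM, a signal rise over negative controls twice the positive control's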
mIAP block = mouse IAP inhibition. purified mouse IAP, CDP-Star luminescence, 30 min. inhibition, % at 10 µM. 0.2% of 330,000 active. AID 2806;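 active = inhibition of at least 40% at 10 µM in the primary screen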;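 note: plate controls were DMSO with enzyme for no effect and no enzyme wells for full effect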
mIAP inh conf = mouse IAP inhibition confirmation; 4.7% of 11,000 active; inhibition, % at 10 µM; shares compounds with mIAP block; AID 434971; purified mouse IAP, CDP-Star luminescence, 30 min;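 active = inhibition of at least 40% at 10 µM in either of the two replicates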;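 note: plate controls were DMSO wells with enzyme for no effect and buffer wells lacking enzyme for full effect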
Starred values were filed as active, the others as inactive; i = inactive; · = no result shown. Shown are actives, neighbours in structure and some others; about 0.79% of the full set was active somewhere.

SMILES | hIAP act | bIAP inh | mIAP activ | hIAP inh | bIAP act | mIAP block | mIAP inh conf
CCN(C(=O)CSc1nc2cc(S(=O)(=O)N(CC)CC)ccc2n1CC)C1CCS(=O)(=O)C1 (configuration not stated) | 0.995 | · | 0.98 | 0.5 | · | 2.0 | ·
CC(CNC(=O)CN1C(=O)NC2(CCOc3ccccc32)C1=O)c1ccccc1 (configuration not stated) | 0.91 | · | 1.09 | 9.0 | · | -9.5 | ·
COc1ccccc1CNC(=O)CCNS(=O)(=O)c1ccc2[nH]c(=O)oc2c1 | 0.998 | · | 0.592 | 0.2 | · | 40.8* | 74.6*
Cc1cc(C)cc(NC(=O)NCC2CCN(Cc3cc(C)ccc3C)CC2)c1 | 1.61 | · | 3.56* | -60.9 | · | -255.7 | -131.9
O=c1cc(-c2ccc(O)cc2)oc2cc(O)c(C3OC(CO)C(O)C(O)C3O)c(O)c12 (configuration not stated) | 0.999 | 11.1 | 0.495 | 0.1 | 0.9 | 50.5* | 47.2*
COc1cc2c(ccc3cc(OC)c(OC)c(O)c32)cc1O | 0.942 | · | 0.495 | 5.8 | · | 50.5* | 58.2*
CC(=O)c1ccc(S(=O)(=O)N2CCN(C(=O)c3ccc(-n4nc(C)c(Cl)c4C)cc3)CC2)cc1 | 1.12 | · | 1.03 | -11.7 | · | -3.3 | ·
O=C(CCNS(=O)(=O)c1ccccc1)NNC(=O)COc1ccc(Cl)cc1 | 1.4 | · | 0.702 | -39.6 | · | 29.8 | ·
Cc1ccc(S(=O)(=O)N2CCN(c3ccccc3)CC2)cc1C(=O)NC1CCCCC1 | 1.1 | · | 0.991 | -10.0 | · | 0.9 | ·
O=C(NCCCCc1ccccc1)NC[C@@H]1CC[C@@H](Cc2ccc(-c3ccccc3)cc2)O1 | · | · | 4.84* | · | · | -371.3 | -344.2
CCCCNC(=O)Oc1c(Br)cc2sc(=O)oc2c1Br | 1.12 | · | 0.218 | -12.2 | · | 78.2* | 81.1*
O=C(NCC1CCN(Cc2ccccc2F)CC1)Nc1cccc(Br)c1 | 1.39 | · | 3.26* | -39.2 | · | -225.7 | -105.3
COc1cc(NC(=O)NCC2CCN(Cc3ccccc3F)CC2)cc(OC)c1 | 1.32 | · | 3.08* | -32.5 | · | -208.0 | -167.0
CC(C)C(C(=O)O)N1C(=O)/C(=C/C=C/c2ccco2)SC1=S (configuration not stated) | 1.11 | 23.1 | 0.341 | -11.0 | 0.8 | 65.9* | 73.6*
CC(=O)NCc1ccc(-c2csc(NC(=O)CCc3nc4ccccc4c(=O)[nH]3)n2)s1 | 1.02 | · | 0.545 | -2.0 | · | 45.5* | 44.8*
CN(c1ccccc1C(=O)O)S(=O)(=O)c1ccc2c3c(cccc13)C(=O)N2 | 0.897 | 20.4 | 0.54 | 10.3 | 0.8 | 46.0* | 62.0*
O=C(NNC(=O)C1CC=CCC1)c1ccccc1Cl (configuration not stated) | 1.06 | · | 0.99 | -5.6 | · | 1.0 | ·
N#C/C(=C\c1ccc(O)c(O)c1)C(=O)Nc1cccc2ncccc12 | 0.675 | · | 0.337 | 32.5 | · | 66.3* | 76.0*
O=C(NCCO)Nc1ccc2nc(-c3ccco3)c(-c3ccco3)nc2c1 | 1.06 | 7.3 | 0.582 | -5.7 | 0.9 | 41.8* | 49.3*
O=C(N/N=C/c1cn(Cc2cccc(F)c2)c2ccccc12)c1cc(O)cc(O)c1 | 1.16 | · | 0.324 | -15.9 | · | 67.6* | 67.3*
Cc1ccc(NC(=O)c2cc(-c3ccccc3O)n[nH]2)cc1Cl | 1.56 | · | 1.13 | -56.1 | · | -12.6 | ·
CC1CCCCC1NS(=O)(=O)c1ccc2c(c1)CC(=O)N2C (configuration not stated) | 1.21 | · | 1 | -21.4 | · | -0.1 | ·
Cc1sc2nc(SCC(=O)Nc3cccc(S(N)(=O)=O)c3)[nH]c(=O)c2c1C | 0.973 | · | 0.491 | 2.7 | · | 50.9* | 61.6*
CC(NC(=O)Nc1ccc(Cl)cc1)c1ccccc1 (configuration not stated) | 0.88 | · | 3.28* | 12.0 | · | -228.4 | -110.7
Oc1ccc(Cl)cc1-c1cc(-c2ccco2)[nH]n1 | 0.992 | -11.2 | 0.201 | 0.8 | 1.1 | 79.9* | 80.3*
SMILES | hIAP act | bIAP inh | mIAP activ | hIAP inh | bIAP act | mIAP block | mIAP inh conf
CN(CCO)c1ccc(C=NNc2ccc([N+](=O)[O-])cc2S(=O)(=O)Nc2ccccc2C(=O)O)cc1 | 0.975 | · | 0.541 | 2.5 | · | 45.9* | 45.6*
O=C(CCCN1C(=O)/C(=C\c2ccco2)SC1=S)Nc1ccc(O)cc1C(=O)O | 0.787 | · | 0.319 | 21.3 | · | 68.1* | 74.9*
CC1CCCN(CC(O)COc2ccc(S(=O)(=O)N3CCCC3)cc2[N+](=O)[O-])C1 (configuration not stated) | 0.757 | · | 0.892 | 24.3 | · | 10.8 | ·
CCOc1cc(/C=C2\SC(=S)N(Nc3ccccc3)C2=O)ccc1O | 1.12 | 5.9 | 0.564 | -12.5 | 0.9 | 43.6* | 47.2*
COc1ccccc1C1=Nn2c(COc3ccccc3)nnc2SC1 | 1.06 | -7.3 | 1.07 | -5.7 | 1.1 | -7.3 | ·
COc1ccc(/C(C)=N/NC(=O)CNC(=O)c2cccnc2)c(OC)c1 | 0.989 | · | 0.95 | 1.1 | · | 5.0 | ·
CCN1/C(=C\c2ccc3cc(C)ccc3[n+]2CC)Sc2cc(C)c(C)cc21 | · | 37.4 | · | · | 0.6 | · | ·
CC1CCCCC1NC(=O)c1cc(S(=O)(=O)N2CCOCC2)ccc1Cl (configuration not stated) | 1.12 | · | 1.07 | -12.4 | · | -7.1 | ·
S=C(NCCc1ccccc1)Nc1ccccc1Cl | 0.96 | -13.6 | 0.976 | 4.0 | 1.1 | 2.4 | ·
Cc1cc2nc3ccc(N(C)C)cc3nc2cc1N | 1.02 | · | 0.431 | -1.7 | · | 56.9* | 65.0*
O=C(CN1C(=O)NC2(CCCCCCC2)C1=O)Nc1cccc(Br)c1 | 0.893 | · | 1.16 | 10.7 | · | -16.1 | ·
Cc1ccc(C)c(CN2CCC(CNC(=O)Nc3ccc(C)c(C)c3)CC2)c1 | 1.27 | · | 3.91* | -27.3 | · | -290.8 | -121.1
COc1cccc(C(CC(=O)Nc2cccc3ccccc23)NC(=O)c2ccccc2)c1 (configuration not stated) | 1.04 | -44.1 | 2.08* | -3.8 | 1.4 | -107.9 | -119.1
Nc1nc(-c2ccco2)cs1 | 0.847 | 29.6 | 0.686 | 15.3 | 0.7 | 31.4 | ·
O=C(N/N=C/c1ccc(O)c(O)c1O)/C(=C/c1ccc([N+](=O)[O-])cc1)NC(=O)c1ccccc1 | 0.989 | 42.5 | 0.452 | 1.1 | 0.6 | 54.8* | 59.5*
Cc1ccc(C)c(CN2CCC(CNC(=O)Nc3ccc(F)c(Cl)c3)CC2)c1 | 1.54 | · | 3.35* | -53.9 | · | -235.1 | -97.9
COc1ccc(CN2CC[C@H]3C=CC[C@@H](C(=O)Nc4ccc(Cl)c(C(F)(F)F)c4)[C@H]3C2=O)cc1OC | 0.908 | · | 2.1* | 9.2 | · | -109.6 | -185.4
Cc1cccc(NS(=O)(=O)c2ccc(C)c(C(=O)NCc3ccncc3)c2)c1 | 0.962 | · | 1.01 | 3.8 | · | -1.0 | ·
CC(Oc1ccc(Br)cc1)C(=O)Nc1cc(S(=O)(=O)N2CCOCC2)ccc1N1CCCC1 (configuration not stated) | 0.936 | · | 1.04 | 6.4 | · | -4.0 | ·
COc1ccc(Cl)cc1NC(=O)CN(C)C(=O)CSc1ccc2c(c1)OCCO2 | 1.07 | · | 1.12 | -6.7 | · | -12.2 | ·
Cc1ccc(Nc2nc(-c3ccc(F)cc3)cs2)nc1 | 0.946 | · | 1.07 | 5.4 | · | -7.2 | ·

Screens as filed in PubChem.
